Measured values as given in ChEMBL document CHEMBL1671809, “Discovery of phosphoric acid mono-{2-[(E/Z)-4-(3,3-dimethyl-butyrylamino)-3,5-difluoro-benzoylimino]-thiazol-3-ylmethyl} ester (Lu AA47070): a phosphonooxymethylene prodrug of a potent and selective hA(2A) receptor antagonist” (J Med Chem, 2011).
Converted amounts (≈) assume the structure as drawn.

Columns and labels:
[1] = Aqueous solubility of the compound at pH 4; type: physicochemical; details: water
[2] = Chemical stability of the compound assessed as half life; type: physicochemical
Outline: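 Prodrug was dissolved in water, filtered, and diluted to approximately 0.05 mg/mL in buffers of different pH. Sealed vials were stored at 50 C to accelerate hydrolysis. Samples were diluted 1:1 with acetonitrile and analysed by HPLC for prodrug and hydrolysis products.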

Rattus norvegicus [3] = assay: Tmax in Sprague-Dawley rat assessed as 4-(3,3-Dimethyl-butyrylamino)-3,5-difluoro-N-thiazol-2-yl-benzamide level at 1.4 mg/kg, po; type: ADME, organism-based; parameters: dose 1.4 mg/kg, route oral; details: in vivo
Outline: (§1)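 Prodrugs dosed po in aqueous 10% hydroxypropyl β-cyclodextrin (2 mL/kg) to rats; doses expressed as parent-drug equivalents; n = 3. Six tail-vein blood samples (~100 μL) taken between 5 and 420 min. Parent drug in plasma measured by HTLC-MS/MS. Profiles fitted with a one-compartment model; AUC extrapolated to infinity.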

Rattus norvegicus [4] = assay: Cmax in Sprague-Dawley rat assessed as 4-(3,3-Dimethyl-butyrylamino)-3,5-difluoro-N-thiazol-2-yl-benzamide level at 1.4 mg/kg, po; type: ADME, organism-based; parameters: dose 1.4 mg/kg, route oral; details: in vivo; outline: as §1
Rattus norvegicus [5] = assay: Oral bioavailability in Sprague-Dawley rat assessed as 4-(3,3-Dimethyl-butyrylamino)-3,5-difluoro-N-thiazol-2-yl-benzamide level at 1.4 mg/kg; type: ADME, organism-based; details: in vivo; outline: as §1
Adenosine receptor A2a = Adenosine receptor A2a (Homo sapiens, UniProt P29274); assay: Displacement of [3H]-ZM241385 from human adenosine A2A receptor expressed in high five cells after 30 mins by scintillation counting
[6] = biological target: T1, Adenosine receptor A1 (Homo sapiens) (UniProt P30542); assay: Displacement of [3H]-DPCPX from human adenosine A1 receptor expressed in CHO cells at 10 uM after 30 mins by scintillation counting; type: cell-based
T1 sequence (whole entry): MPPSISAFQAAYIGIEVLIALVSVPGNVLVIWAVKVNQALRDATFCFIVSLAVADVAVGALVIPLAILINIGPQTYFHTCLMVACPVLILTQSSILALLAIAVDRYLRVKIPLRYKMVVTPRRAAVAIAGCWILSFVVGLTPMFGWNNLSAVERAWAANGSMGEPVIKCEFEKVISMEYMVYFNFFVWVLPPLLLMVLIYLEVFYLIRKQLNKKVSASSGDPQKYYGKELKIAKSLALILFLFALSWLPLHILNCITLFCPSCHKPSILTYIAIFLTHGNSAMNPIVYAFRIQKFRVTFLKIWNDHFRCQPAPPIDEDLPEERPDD

Cytochrome P450 1A2 = biological target: T2, Cytochrome P450 1A2 (Homo sapiens, UniProt P05177); assay: Inhibition of recombinant CYP1A2 after 28 mins; type: ADME
T2 sequence (P05177 whole entry): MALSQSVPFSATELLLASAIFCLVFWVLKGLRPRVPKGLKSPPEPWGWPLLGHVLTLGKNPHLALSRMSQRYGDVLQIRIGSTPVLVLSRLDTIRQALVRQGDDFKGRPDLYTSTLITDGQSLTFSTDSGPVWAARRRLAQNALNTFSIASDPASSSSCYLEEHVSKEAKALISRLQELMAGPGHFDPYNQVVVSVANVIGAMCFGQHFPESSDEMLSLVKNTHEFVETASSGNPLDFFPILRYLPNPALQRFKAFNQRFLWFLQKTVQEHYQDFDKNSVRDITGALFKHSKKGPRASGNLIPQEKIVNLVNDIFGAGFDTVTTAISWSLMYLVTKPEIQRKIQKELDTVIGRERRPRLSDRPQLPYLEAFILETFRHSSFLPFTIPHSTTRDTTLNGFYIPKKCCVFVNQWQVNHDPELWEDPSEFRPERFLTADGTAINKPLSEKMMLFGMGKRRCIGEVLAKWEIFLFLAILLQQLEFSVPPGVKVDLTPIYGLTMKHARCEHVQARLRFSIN
Outline: (§2)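 Recombinant CYP supersomes incubated in phosphate buffer with eight compound concentrations (40-0.02 μM) and fluorogenic substrates. CYP1A2: 7-ethoxy-3-cyanocoumarin 10 μM, 28 min. CYP2C19: same substrate 50 μM, 45 min. CYP2D6: AMMC 3 μM, 45 min. CYP3A4: resorufin benzyl ether 100 μM, 30 min. Fluorescent metabolite read; IC50 relative to uninhibited controls.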

Cytochrome P450 2C19 = Cytochrome P450 2C19 (Homo sapiens, UniProt P33261); assay: Inhibition of recombinant CYP2C19 after 45 mins; type: ADME; outline: as §2
Cytochrome P450 2D6 = Cytochrome P450 2D6 (Homo sapiens, UniProt P10635); assay: Inhibition of recombinant CYP2D6 after 45 mins; type: ADME; outline: as §2
Mus musculus = assay: Reversal of haloperidol-induced hypolocomotion in po dosed NMRI mouse administered 30 mins before haloperidol challenge measured for 20 mins; type: functional
Outline: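 Male NMRI mice (n = 8/group) were given compound po in 25% cremophor/saline, then haloperidol 0.63 mg/kg sc 30 min later. After 15 min they went into photocell activity boxes, and locomotion was recorded for 20 min. ED50 by sigmoidal fit with top 100 and bottom 0.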

[7] = biological target: T1, Adenosine receptor A1 (Homo sapiens); assay: Displacement of [3H]-DPCPX from human adenosine A1 receptor expressed in CHO cells at 2000 nM after 30 mins by scintillation counting
Caco-2 = assay: Efflux ratio of permeability from basolateral to apical over apical to basolateral side in human Caco2 cells after 21 to 28 days by LC-MS/MS analysis
Adenosine receptor A1 = biological target: T3, Adenosine receptor A1 (Homo sapiens, UniProt P30542); assay: Displacement of [3H]-DPCPX from human adenosine A1 receptor expressed in CHO cells after 30 mins by scintillation counting; type: cell-based
T3 sequence (P30542 whole entry): T1 sequence (whole entry)
Outline: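 CHO-hA1 membranes at 10.8 μg protein/well, pretreated with adenosine deaminase (2 U/mL, 30 min, 37 C), were incubated with 1 nM [3H]-DPCPX in 50 mM Tris/HCl pH 7.4 for 30 min at 25 C across 10 compound concentrations. Filtration on PEI-soaked GF/B, scintillation counting. Nonspecific binding by CGS15943. Ki by Cheng-Prusoff. Means of ≥2 determinations.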

Homo sapiens = species: Homo sapiens; assay: Selectivity ratio of Ki for human adenosine A1 receptor to Ki for human adenosine A2A receptor
Liver microsomes [8] = assay: Intrinsic clearance in human liver microsomes at 1 uM after 60 mins by LC-MS/MS analysis; type: ADME, Microsome; details: 1 h
Outline: (§3)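 Compound at 1 μM with human or rat liver microsomes (0.5 mg protein/mL) plus NADPH at 37 C. Samples at 0, 5, 15, 30 and 60 min, quenched with acetonitrile, analysed by LC-MS/MS.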

Liver microsomes [9] = assay: Intrinsic clearance in rat liver microsomes at 1 uM after 60 mins by LC-MS/MS analysis; type: ADME, Microsome; details: 1 h; outline: as §3
Cytochrome P450 2C9 = Cytochrome P450 2C9 (Homo sapiens, UniProt P11712); assay: Inhibition of recombinant CYP2C9 after 45 mins; type: ADME
Cytochrome P450 3A4 = Cytochrome P450 3A4 (Homo sapiens, UniProt P08684); assay: Inhibition of recombinant CYP3A4 after 30 mins; type: ADME
Outline: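 Recombinant CYP supersomes incubated in phosphate buffer with eight compound concentrations (40-0.02 μM) and fluorogenic substrates. CYP3A4: resorufin benzyl ether 100 μM, 30 min. Fluorescent metabolite read; IC50 relative to uninhibited controls.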

Chain of Cytochrome P450 2D6 (P10635 whole entry): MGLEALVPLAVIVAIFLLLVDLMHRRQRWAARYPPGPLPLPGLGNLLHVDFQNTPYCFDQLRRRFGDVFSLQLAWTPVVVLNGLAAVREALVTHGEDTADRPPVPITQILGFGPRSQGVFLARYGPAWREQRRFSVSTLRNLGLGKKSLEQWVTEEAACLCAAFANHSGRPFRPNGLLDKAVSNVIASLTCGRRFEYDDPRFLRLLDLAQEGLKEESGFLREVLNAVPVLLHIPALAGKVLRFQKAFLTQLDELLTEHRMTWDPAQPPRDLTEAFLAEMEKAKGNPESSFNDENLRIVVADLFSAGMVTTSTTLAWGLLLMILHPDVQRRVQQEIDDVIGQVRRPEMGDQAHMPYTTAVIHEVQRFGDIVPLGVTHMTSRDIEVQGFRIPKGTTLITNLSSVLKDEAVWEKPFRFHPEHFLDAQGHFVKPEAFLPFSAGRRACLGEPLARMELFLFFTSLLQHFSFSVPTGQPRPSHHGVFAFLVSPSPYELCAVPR
Chain of Cytochrome P450 2C9 (P11712 whole entry): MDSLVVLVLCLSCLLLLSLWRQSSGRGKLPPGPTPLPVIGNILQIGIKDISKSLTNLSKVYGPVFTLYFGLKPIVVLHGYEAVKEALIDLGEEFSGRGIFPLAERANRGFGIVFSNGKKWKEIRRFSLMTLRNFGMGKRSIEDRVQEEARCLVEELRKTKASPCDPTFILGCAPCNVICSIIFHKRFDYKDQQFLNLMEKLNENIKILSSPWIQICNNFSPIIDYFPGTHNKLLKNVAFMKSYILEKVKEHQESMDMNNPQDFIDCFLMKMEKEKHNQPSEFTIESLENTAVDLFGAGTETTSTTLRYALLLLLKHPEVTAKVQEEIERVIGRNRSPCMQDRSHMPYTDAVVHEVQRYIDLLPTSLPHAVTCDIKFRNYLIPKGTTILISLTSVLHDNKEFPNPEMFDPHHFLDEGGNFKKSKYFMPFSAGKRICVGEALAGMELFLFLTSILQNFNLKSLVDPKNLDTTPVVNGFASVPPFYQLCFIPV
Chain of Cytochrome P450 3A4 (P08684 whole entry): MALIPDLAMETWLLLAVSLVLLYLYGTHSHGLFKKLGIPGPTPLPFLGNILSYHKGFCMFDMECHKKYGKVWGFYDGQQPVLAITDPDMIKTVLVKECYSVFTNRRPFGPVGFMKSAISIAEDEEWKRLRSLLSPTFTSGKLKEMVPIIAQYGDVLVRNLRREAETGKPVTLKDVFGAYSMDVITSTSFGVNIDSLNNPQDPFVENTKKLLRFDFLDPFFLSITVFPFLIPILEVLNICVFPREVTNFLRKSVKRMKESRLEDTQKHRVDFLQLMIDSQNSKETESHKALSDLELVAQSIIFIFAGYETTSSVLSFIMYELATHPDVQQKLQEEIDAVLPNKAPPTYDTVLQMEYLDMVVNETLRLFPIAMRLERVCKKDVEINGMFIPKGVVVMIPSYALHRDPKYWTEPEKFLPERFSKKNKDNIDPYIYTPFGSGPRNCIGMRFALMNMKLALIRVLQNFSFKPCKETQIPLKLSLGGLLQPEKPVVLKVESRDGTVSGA
Chain of Cytochrome P450 2C19 (P33261 whole entry): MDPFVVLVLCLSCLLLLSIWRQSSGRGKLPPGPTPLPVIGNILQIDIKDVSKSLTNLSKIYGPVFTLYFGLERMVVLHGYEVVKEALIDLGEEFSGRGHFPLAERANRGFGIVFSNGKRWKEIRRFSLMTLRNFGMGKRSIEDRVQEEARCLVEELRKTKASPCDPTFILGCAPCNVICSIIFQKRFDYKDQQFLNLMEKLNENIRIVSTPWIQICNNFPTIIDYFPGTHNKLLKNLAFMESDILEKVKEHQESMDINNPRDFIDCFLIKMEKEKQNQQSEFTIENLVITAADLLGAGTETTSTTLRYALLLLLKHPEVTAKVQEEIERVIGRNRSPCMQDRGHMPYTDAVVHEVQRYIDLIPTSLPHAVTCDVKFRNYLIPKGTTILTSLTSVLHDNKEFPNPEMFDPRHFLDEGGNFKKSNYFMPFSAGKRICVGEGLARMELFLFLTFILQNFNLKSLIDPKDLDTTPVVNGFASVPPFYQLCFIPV
Chain of Adenosine receptor A2a (P29274 whole entry): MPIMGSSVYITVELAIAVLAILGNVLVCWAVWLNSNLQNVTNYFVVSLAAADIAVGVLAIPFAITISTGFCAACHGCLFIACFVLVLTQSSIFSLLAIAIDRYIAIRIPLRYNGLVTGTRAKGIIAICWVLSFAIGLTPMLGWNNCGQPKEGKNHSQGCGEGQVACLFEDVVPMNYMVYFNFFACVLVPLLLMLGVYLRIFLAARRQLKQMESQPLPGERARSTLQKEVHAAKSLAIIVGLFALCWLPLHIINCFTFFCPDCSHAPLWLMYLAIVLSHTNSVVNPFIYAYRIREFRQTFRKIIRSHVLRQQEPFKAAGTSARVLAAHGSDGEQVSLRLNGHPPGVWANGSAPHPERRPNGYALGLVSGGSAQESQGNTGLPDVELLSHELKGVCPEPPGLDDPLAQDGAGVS

Row | Ki (Adenosine receptor A2a) | inhibition [6] | IC50 (Cytochrome P450 1A2) | IC50 (Cytochrome P450 2C19) | IC50 (Cytochrome P450 2D6) | Ratio (Caco-2) | Ki (Adenosine receptor A1) | SMILES | also measured
1 | – | – | – | – | – | – | – | CC[C@H](C)[C@H](N)C(=O)OCn1ccs/c1=N\C(=O)c1cc(F)c(NC(=O)CC(C)(C)C)c(F)c1 | solubility [1]: 19.4 mg/mL (≈ 39.1 mM); half-life [2]: 24 min; Tmax (Rattus norvegicus [3]): 54 min; Cmax (Rattus norvegicus [4]): 381 ng/mL; F (Rattus norvegicus [5]): 31%
2 | 890 nM | 31% | – | – | – | – | – | CCC(=O)Nc1ccc(C(=O)Nc2nccs2)cc1 | –
3 | – | – | > 40 µM | > 40 µM | > 40 µM | 1.1 | – | COCCOc1ccc(N2CCN(CCn3ncc4c3nc(N)n3nc(-c5ccco5)nc43)CC2)cc1 [PRELADENANT] | ED50 (Mus musculus): 0.4 mg/kg; inhibition [7]: 30%
4 | 32 nM | – | – | – | – | – | 580 nM | Cc1cc(C(=O)Nc2nccs2)cc(Cl)c1NC(=O)CC(C)(C)C | Ratio Ki (Homo sapiens): 18
5 | 28 nM | – | – | – | – | – | 220 nM | CC(C)(C)CC(=O)Nc1ccc(C(=O)Nc2ncc(Cl)s2)cc1 | –
6 | 180 nM | 14% | – | – | – | – | – | CC(C)(C)CC(=O)Nc1ccc(C(=O)Nc2nccs2)c(Cl)c1 | –
7 | 50 nM | – | – | – | – | – | 1100 nM | COc1cc(NC(=O)CC(C)(C)C)ccc1C(=O)Nc1nccs1 | Ratio Ki (Homo sapiens): 22
8 | 36 nM | 39% | > 40 µM | > 40 µM | > 40 µM | 0.7 | – | CC(C)(C)CC(=O)Nc1ccc(C(=O)Nc2nccs2)cc1 | CL (Liver microsomes [8]): 0.7 L/min; CL (Liver microsomes [9]): 11 mL/min; IC50 (Cytochrome P450 2C9): > 40 µM; IC50 (Cytochrome P450 3A4): > 40 µM
9 | 220 nM | 47% | > 40 µM | 23 µM | > 40 µM | 0.8 | – | Cc1ccccc1C(=O)Nc1ccc(C(=O)Nc2nccs2)cc1 | CL (Liver microsomes [8]): 0.5 L/min; CL (Liver microsomes [9]): 5 mL/min; IC50 (Cytochrome P450 2C9): > 40 µM; IC50 (Cytochrome P450 3A4): 1.4 µM
10 | 90 nM | 64% | > 40 µM | > 40 µM | > 40 µM | 0.7 | – | CC(C)CC(=O)Nc1ccc(C(=O)Nc2nccs2)cc1 | CL (Liver microsomes [8]): 1.6 L/min; CL (Liver microsomes [9]): 12 mL/min; IC50 (Cytochrome P450 2C9): > 40 µM; IC50 (Cytochrome P450 3A4): > 40 µM
11 | 120 nM | – | – | – | – | – | 1100 nM | Cc1cnc(NC(=O)c2ccc(NC(=O)CC(C)(C)C)cc2)s1 | –
12 | 200 nM | 36% | – | – | – | – | – | Cc1cc(NC(=O)CC(C)(C)C)ccc1C(=O)Nc1nccs1 | –
13 | 220 nM | – | – | – | – | – | – | Cc1nc(NC(=O)c2ccc(NC(=O)CC(C)(C)C)cc2)sc1C | –
